In article PMC3625046 (Bioorganic & medicinal chemistry letters, 2013):

Experiments:
[1] = tested on: human foreskin fibroblasts; experiment: Toxicity to human foreskin fibroblasts; assay type: cell-based
[2] = target: T1, Toxoplasma gondii enoyl reductase (TgENR) (Toxoplasma gondii, UniProt Q6UCJ9); experiment: TgENR enzyme assay; assay type: biochemical; settings: read-out: Inhibition (%) at 1 µM
T1 sequence (Q6UCJ9 28-417): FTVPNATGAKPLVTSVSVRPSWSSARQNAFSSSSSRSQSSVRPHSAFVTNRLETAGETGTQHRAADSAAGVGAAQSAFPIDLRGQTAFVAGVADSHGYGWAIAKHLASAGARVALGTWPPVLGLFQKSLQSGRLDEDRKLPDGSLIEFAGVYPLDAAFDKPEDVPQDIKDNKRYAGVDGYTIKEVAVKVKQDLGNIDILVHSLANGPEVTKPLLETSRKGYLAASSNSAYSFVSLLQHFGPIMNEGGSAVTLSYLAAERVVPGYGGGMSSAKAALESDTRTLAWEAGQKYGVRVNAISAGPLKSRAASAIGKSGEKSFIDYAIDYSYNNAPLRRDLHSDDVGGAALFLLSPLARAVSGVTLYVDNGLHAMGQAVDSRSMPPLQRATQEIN

Toxoplasma gondii = settings: read-out: IC50, growth of T. gondii parasites; cited from earlier work
[3] = tested on: P. falciparum strain TM91C235 (WRAIR, Thailand; chloroquine resistant); experiment: SYBR Green assay, P. falciparum strain C235; assay type: cell-based, Plasmodium falciparum
[4] = tested on: P. falciparum strain D6 (CDC/Sierra Leone); experiment: SYBR Green assay, P. falciparum strain D6; assay type: cell-based, Plasmodium falciparum; settings: chloroquine sensitive D6 strain
[5] = tested on: T. gondii (Pru strain expressing firefly luciferase); experiment: T. gondii murine infection model; assay type: in vivo, mice
Summary of the method: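 Mice infected intraperitoneally with 2x10⁴ Pru-strain T. gondii tachyzoites expressing firefly luciferase. Animals imaged daily by bioluminescence after intraperitoneal luciferin (3mg). Parasite burden in treated mice compared with a DMSO control group on day 6 post-infection. Three separate replicate experiments, analysed singly and pooled; ANOVA with group and run as factors.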

| Structure (SMILES) | Toxicity [1] | also measured |
| --- | --- | --- |
| O=S(=O)(c1ccc(Oc2ccc(Cl)cc2O)cc1)N1CCCCC1 [Compound 7b] | >10 µM |  |
| CC(C)(C)OC(=O)N1CCN(C(=O)c2ccc(Oc3ccc(Cl)cc3O)s2)CC1 [Compound 17b] | >10 µM |  |
| O=S(=O)(c1ccc(Oc2ccc(Cl)cc2O)cc1)N1CCCC1 [Compound 7a] | >10 µM |  |
| O=C(O)c1ccc(Oc2ccc(Cl)cc2O)s1 [Compound 16] | >10 µM |  |
| CC(=O)N1CCN(Cc2ccc(Oc3ccc(Cl)cc3O)s2)CC1 [Compound 18] | >10 µM |  |
| CN1CCN(Cc2ccc(Oc3ccc(Cl)cc3O)cc2)CC1 [Compound 5d] | >10 µM |  |
| Oc1cc(Cl)ccc1Oc1ccc(C(F)(F)F)cc1Cl [Compound 3] | >10 µM |  |
| CN1CCN(c2ccc(Oc3ccc(Cl)cc3O)cc2)CC1 [Compound 5a] | >10 µM |  |
| O=C(c1ccc(Oc2ccc(Cl)cc2O)s1)N1CCNCC1 [Compound 17c] | >10 µM |  |
| Oc1cc(Cl)ccc1Oc1ccc2ccccc2c1 [Compound 2] | >10 µM |  |
| Cn1cc(C(=O)Nc2ccc(Cl)cc2O)c(C(F)(F)F)n1 [Compound 10] | >10 µM |  |
| Oc1cc(Cl)ccc1Oc1ccc(N2CCOCC2)cc1 [Compound 5b] | >10 µM |  |
| Oc1cc(Cl)ccc1Oc1ccc(Cl)cc1Cl [Triclosan] | >10 µM | inhibition at 1 µM [2]: 98%; IC50 (Toxoplasma gondii): ~200 nM |
| CNC(=O)c1ccc(Oc2ccc(Cl)cc2O)o1 [Compound 14a] | >10 µM |  |
| Cc1cc(NC(=O)c2ccc(Oc3ccc(Cl)cc3O)o2)no1 [Compound 14b] | >10 µM |  |
| Oc1cc(Cl)ccc1Oc1ccc2ncccc2c1 [Compound 19] | >10 µM |  |
| CC(=O)N1CCN(C(=O)c2ccc(Oc3ccc(Cl)cc3O)o2)CC1 [Compound 14c] | >10 µM |  |
| CC(=O)N1CCN(c2ccc(Oc3ccc(Cl)cc3O)cc2)CC1 [Compound 5c] | >10 µM | activity against P. falciparum C235 [3]: inactive; activity against P. falciparum D6 [4]: inactive; efficacy at lower dose ([5]; 50mg/kg): not effective; toxicity in infected mice ([5]; 75mg/kg, by the seventh day after infection): toxic; solubility of higher dose ([5]; 100mg/kg): not completely soluble |
